The text below walks through data of PubChem BioAssay.

Unmarked numbers belong to inactive results.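 How the source made its calls: active means growth inhibition above 25% in both replicates, a cutoff set 3 SD above the mean; inconclusive means above 25% in only one replicate; inactive means the rest.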

This test can be described thus: S. cerevisiae growth inhibition in permissive medium (OD615), pilot counter-assay for S. cerevisiae lifespan shortening project, permissive growth control (AID 705). Particulars: OD615, 24 h, at 10 µM, hits give high values. The method, boiled down:
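Material: engineered DeaD yeast; Compound: one dose 10 µM, DMSO 0.25% final; Detection: absorbance (optical density) at 615 nm; Buffer or medium: permissive raffinose/galactose medium; Timing: 24 h exposure, 30 °C.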
Regarding `Brc1ccc(Oc2nnnn2-c2ccccc2)cc1`, the growth inhibition was -5.57%.

Regarding `COc1cc(Cl)c(S(=O)(=O)N2CCN(Cc3ccc4c(c3)OCO4)CC2)cc1Cl`, the growth inhibition is -9.75%.

As for `Cc1ccc(-c2nc(C(=O)NC3CCCCCC3)no2)cc1`, the growth inhibition is -6.78%.

`O=C(c1cc(C2CC2)on1)N1CCN(c2ccc(F)cc2)CC1`: the growth inhibition was -18.2%.

As to `Brc1ccc(-c2nnc3ccc(N4CCN(c5ccccc5)CC4)nn23)cc1`, the growth inhibition was 7.94%.

In the case of `CCOC(=O)c1ccccc1NC1c2ccccc2C(=O)N1c1ccc(C)cn1` (stereo not given), the growth inhibition is -11.3%.

For `O=C1c2ccccc2C(Nc2ccc(S(=O)(=O)N3CCOCC3)cc2)N1c1cccnc1` (stereo not given), the growth inhibition was -3.45%.

As for `Cc1ccccc1S(=O)(=O)Cc1ccc(C(=O)N2CC(C)CC(C)C2)o1` (stereo not given), the growth inhibition is -18.1%.

`CCOC(=O)C1CCN(C(=O)Nc2ccc(Cl)cc2)CC1`: the growth inhibition is -17.2%.

As to `Cc1c(S(=O)(=O)N2CCc3ccccc3C2)c(=O)n(C)c(=O)n1C`, the growth inhibition was -14.9%.

Turning to `Cc1ccc(Cl)cc1N1CCN(C(=O)CCS(=O)(=O)c2cccc3nonc23)CC1`, the growth inhibition was 3.25%.

Regarding `Cn1cccc1Cc1nnc(SCC(=O)Nc2ccc3c(c2)OCCO3)n1CCc1ccccc1`, the growth inhibition was 6.56%.

Regarding `COc1ccc(-c2n[nH]c(C)c2-c2cnn(-c3ccccc3)c2)c(O)c1`, the growth inhibition was 5.3%.

`N#CCCN1CCN(C(=S)c2ccc(-c3cccc(Cl)c3)o2)CC1`: the growth inhibition is -12.9%.

Consider `COc1cccc(NC(=O)c2ccc(S(=O)(=O)N3CCCCC3)cc2)c1`, for which the growth inhibition was 4.79%.
